Results from article PMC10242637 (Saudi Pharmaceutical Journal : SPJ, 2023).

What was measured:
[1] = tested on: fibroblasts NCTC cells (clone 929); test: Cytotoxicity against mammalian cells; type: cell-based; conditions: for SI (Selective Index): ratio between CC50 (NCTC) and IC50 (amastigote - TCA); for CC50: read-out: CC50 NCTC, NCTC cells (clone L929), 48 h, MTT
Outline: (§1)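 NCTC clone 929 fibroblasts were seeded at 6 × 10^4 cells/well and exposed to test compound (200 to 1.5 μM, 1:2 dilutions) for 48 h at 37 °C in 5% CO2, with 0.5% v/v DMSO final. Viability was read by MTT at 570 nm, and CC50 was taken from sigmoid dose–response curves. SI = CC50 divided by the amastigote IC50. Two independent runs, each in duplicate.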

[2] = Cytotoxicity against mammalian cells; type: cell-based; conditions: mouse, NCTC clone 929 (L929) fibroblasts
Outline: as §1

[3] = tested on: T. cruzi trypomastigotes (Y strain); test: Anti-trypomastigote assay; type: cell-based; conditions: Trypanosoma cruzi, 24 h, read-out: IC50 (µM ± SD) T.c.T
Outline: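 Y-strain trypomastigotes at 1 × 10^6 cells/well in RPMI 1640 were exposed to test compound (150 to 1.1 μM, 1:2 dilutions) for 24 h at 37 °C in 5% CO2, with 0.5% v/v DMSO final. Resazurin (0.011% v/v) was then added for 24 h and absorbance read at 570 nm. IC50 came from non-linear regression against untreated parasites as 100% viability. Two independent runs, each in duplicate.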

[4] = Calculation of physicochemical properties and descriptors; conditions: 2b over the neutral analogue 2c; from calculated LogS7.4

(3,4-dihydroxyphenyl)-(4-phenylpiperazin-1-yl)methanone [1d]
SI (Selective Index) [1]: >5.7
CC50 [1]: > 200 µM

COc1ccc(C(=O)N2CCN(Cc3ccccc3)CC2)cc1 [1b, (4-Benzylpiperazin-1-yl)(4-methoxyphenyl)methanone]
CC50 at 48 h [2]: > 200 µM
IC50 [3]: > 150 µM

O=C(c1ccc(Cl)cc1)N1CCN(Cc2ccccc2)CC1 [1 g, 1‐benzyl‐4‐(4‐chlorobenzoyl)piperazine]
CC50 at 48 h [2]: > 200 µM
IC50 [3]: > 150 µM

COc1cc(C(=O)N2CCN(Cc3ccccc3)CC2)ccc1O [1a, (4-Benzylpiperazin-1-yl)(4-hydroxy-3-methoxyphenyl)methanone]
SI (Selective Index) [1]: >5.6
CC50 at 48 h [2]: > 200 µM
IC50 [3]: > 150 µM

COc1ccc(/C=C/C(=O)N2CCN(Cc3ccccc3)CC2)cc1 [2b, (2E)-1-(4-benzylpiperazin-1-yl)-3-(4-methoxyphenyl) prop-2-en-1-one]
SI (Selective Index) [1]: >7
CC50 at 48 h [2]: > 200 µM
IC50 [3]: > 150 µM
increase in LogS7.4 value [4]: 1.3 log unit

(4-methoxyphenyl)(4-phenylpiperazin-1-yl)methanone [1f]
CC50 [1]: > 200 µM

COc1cc(/C=C/C(=O)N2CCN(Cc3ccccc3)CC2)ccc1O [2a, (2E)-1-(4-benzylpiperazin-1-yl)-3-(4-hydroxy-3-methoxyphenyl)prop-2-en-1-one]
CC50 at 48 h [2]: > 200 µM
IC50 [3]: > 150 µM

(4-hydroxy-3-methoxyphenyl)(4-phenylpiperazin-1-yl)methanone [1e]
CC50 [1]: > 200 µM

(2E)-3-(3,4-dihydroxyphenyl)-1-(4-phenylpiperazin-1-yl)prop-2-en-1-one [2d]
SI (Selective Index) [1]: 2.8
CC50 [1]: 57.2 ± 2 µM

(2E)-3-(4-hydroxy-3-methoxyphenyl)-1-(4-phenylpiperazin-1-yl)prop-2-en-1-one
CC50 [1]: > 200 µM

(2E)-1-(1-benzylpiperidin-4-yl)-3-(4-methoxyphenyl)prop-2-en-1-one [2c]
SI (Selective Index) [1]: >11.2
CC50 [1]: > 200 µM

COc1ccc(C(=O)N2CCC(Cc3ccccc3)CC2)cc1 [1c, 4-Benzyl-1-(4-methoxybenzoyl)piperidine]
CC50 at 48 h [2]: > 200 µM
IC50 [3]: 65.3 ± 2.3 µM

O=C(Cn1ccnc1[N+](=O)[O-])NCc1ccccc1 [BZN, Benznidazole, reference compound]
SI (Selective Index) [1]: >40
CC50 at 48 h [2]: > 200 µM
IC50 [3]: 12.3 ± 3.3 µM
